Reference: ChEMBL document CHEMBL5058577, “EUbOPEN Chemogenomics Library 2 (Multiplex)” (2022)

Test system: HEK-293T
Experiment: Multiplex assay against HEK293T
Format: toxicity, cell-based
Settings: human
Method in brief: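 Cells stained live at seeding with Hoechst33342, BioTracker Green Microtubule Cytoskeleton Dye, MitoTracker Red and Annexin V Alexa Fluor 680 were imaged on a CQ1 microscope at 37°C and 5% CO2 after compound addition. Their classification by CellPathfinder machine-learning gating ran from Hoechst high-intensity objects versus normal cells, to healthy, pyknosed or fragmented nuclei among normal cells, to mitotic or apoptotic among pyknosed cells. Tubulin, mitochondrial-mass and membrane-permeability phenotypes are per cents of healthy-nucleus cells.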

[1] = 12 h, 1 µM, compound concentration 1 uM, replicate 1
[2] = 12 h, 1 µM, compound concentration 1 uM, replicate 2
[3] = 12 h, 10 µM, compound concentration 10 uM, replicate 1
[4] = 12 h, 10 µM, compound concentration 10 uM, replicate 2
[5] = 24 h, 1 µM, compound concentration 1 uM, replicate 1
[6] = 24 h, 1 µM, compound concentration 1 uM, replicate 2
[7] = 24 h, 10 µM, compound concentration 10 uM, replicate 1
[8] = 24 h, 10 µM, compound concentration 10 uM, replicate 2
[9] = 48 h, 1 µM, compound concentration 1 uM, replicate 1
[10] = 48 h, 1 µM, compound concentration 1 uM, replicate 2
[11] = 48 h, 10 µM, compound concentration 10 uM, replicate 1
[12] = 48 h, 10 µM, compound concentration 10 uM, replicate 2

## CCCCC1=NC2(CCCC2)C(=O)N1Cc1ccc(-c2ccccc2-c2nnn[nH]2)cc1 [IRBESARTAN]
[1]
  Population Apoptotic (%): 24%
  Population Fragmented Nuclei (%): 9%
  Population Healthy Nuclei (%): 79%
  Population Hoechst High Intensity Objects (%): 9%
  Population Membrane Permeable-Phenotype (%): 0%
  Population Mitochondria Different-Phenotype (%): 34%
  Population Mitotic Cells (%): 75%
  Population Normal (%): 91%
  Population Pyknosed Nuclei (%): 10%
  Population Tubulin-Different-Phenotype (%): 17%
  Total Cell Count: 500
[2]
  Population Apoptotic (%): 28%
  Population Fragmented Nuclei (%): 8%
  Population Healthy Nuclei (%): 78%
  Population Hoechst High Intensity Objects (%): 4%
  Population Mitochondria Different-Phenotype (%): 63%
  Population Mitotic Cells (%): 71%
  Population Normal (%): 95%
  Population Pyknosed Nuclei (%): 12%
  Population Tubulin-Different-Phenotype (%): 20%
  Total Cell Count: 353
[3]
  Population Apoptotic (%): 50%
  Population Fragmented Nuclei (%): 7%
  Population Healthy Nuclei (%): 70%
  Population Hoechst High Intensity Objects (%): 5%
  Population Membrane Permeable-Phenotype (%): 2%
  Population Mitochondria Different-Phenotype (%): 46%
  Population Mitotic Cells (%): 50%
  Population Normal (%): 94%
  Population Pyknosed Nuclei (%): 22%
  Population Tubulin-Different-Phenotype (%): 50%
  Total Cell Count: 219
[4]
  Population Apoptotic (%): 56%
  Population Fragmented Nuclei (%): 6%
  Population Healthy Nuclei (%): 78%
  Population Hoechst High Intensity Objects (%): 13%
  Population Membrane Permeable-Phenotype (%): 0%
  Population Mitochondria Different-Phenotype (%): 66%
  Population Mitotic Cells (%): 43%
  Population Normal (%): 86%
  Population Pyknosed Nuclei (%): 15%
  Population Tubulin-Different-Phenotype (%): 33%
  Total Cell Count: 351
[5]
  Population Apoptotic (%): 31%
  Population Fragmented Nuclei (%): 9%
  Population Healthy Nuclei (%): 79%
  Population Hoechst High Intensity Objects (%): 4%
  Population Membrane Permeable-Phenotype (%): 0%
  Population Mitochondria Different-Phenotype (%): 24%
  Population Mitotic Cells (%): 68%
  Population Normal (%): 95%
  Population Pyknosed Nuclei (%): 10%
  Population Tubulin-Different-Phenotype (%): 15%
  Total Cell Count: 625
[6]
  Population Apoptotic (%): 34%
  Population Healthy Nuclei (%): 80%
  Population Hoechst High Intensity Objects (%): 7%
  Population Mitochondria Different-Phenotype (%): 45%
  Population Mitotic Cells (%): 65%
  Population Normal (%): 92%
  Population Pyknosed Nuclei (%): 9%
  Population Tubulin-Different-Phenotype (%): 14%
  Total Cell Count: 456
[7]
  Population Apoptotic (%): 27%
  Population Fragmented Nuclei (%): 6%
  Population Healthy Nuclei (%): 77%
  Population Hoechst High Intensity Objects (%): 3%
  Population Membrane Permeable-Phenotype (%): 1%
  Population Mitochondria Different-Phenotype (%): 37%
  Population Mitotic Cells (%): 72%
  Population Normal (%): 96%
  Population Pyknosed Nuclei (%): 15%
  Population Tubulin-Different-Phenotype (%): 32%
  Total Cell Count: 287
[8]
  Population Apoptotic (%): 41%
  Population Fragmented Nuclei (%): 11%
  Population Hoechst High Intensity Objects (%): 10%
  Population Membrane Permeable-Phenotype (%): 0%
  Population Mitochondria Different-Phenotype (%): 49%
  Population Mitotic Cells (%): 58%
  Population Normal (%): 89%
  Population Pyknosed Nuclei (%): 11%
  Population Tubulin-Different-Phenotype (%): 22%
  Total Cell Count: 434
[9]
  Population Apoptotic (%): 29%
  Population Fragmented Nuclei (%): 11%
  Population Healthy Nuclei (%): 81%
  Population Hoechst High Intensity Objects (%): 3%
  Population Membrane Permeable-Phenotype (%): 0%
  Population Mitochondria Different-Phenotype (%): 21%
  Population Mitotic Cells (%): 70%
  Population Normal (%): 96%
  Population Pyknosed Nuclei (%): 7%
  Population Tubulin-Different-Phenotype (%): 15%
  Total Cell Count: 958
[10]
  Population Apoptotic (%): 23%
  Population Fragmented Nuclei (%): 9%
  Population Healthy Nuclei (%): 84%
  Population Hoechst High Intensity Objects (%): 2%
  Population Membrane Permeable-Phenotype (%): 1%
  Population Mitochondria Different-Phenotype (%): 19%
  Population Mitotic Cells (%): 76%
  Population Normal (%): 97%
  Population Pyknosed Nuclei (%): 6%
  Population Tubulin-Different-Phenotype (%): 8%
  Total Cell Count: 705
[11]
  Population Apoptotic (%): 25%
  Population Fragmented Nuclei (%): 15%
  Population Healthy Nuclei (%): 75%
  Population Hoechst High Intensity Objects (%): 1%
  Population Membrane Permeable-Phenotype (%): 0%
  Population Mitochondria Different-Phenotype (%): 21%
  Population Mitotic Cells (%): 75%
  Population Normal (%): 98%
  Population Pyknosed Nuclei (%): 9%
  Population Tubulin-Different-Phenotype (%): 15%
  Total Cell Count: 473
[12]
  Population Apoptotic (%): 46%
  Population Fragmented Nuclei (%): 12%
  Population Healthy Nuclei (%): 80%
  Population Hoechst High Intensity Objects (%): 3%
  Population Mitochondria Different-Phenotype (%): 26%
  Population Mitotic Cells (%): 53%
  Population Normal (%): 96%
  Population Pyknosed Nuclei (%): 6%
  Total Cell Count: 684
